ChEMBL document CHEMBL4359877, “Identification of benzothiazinones containing an oxime functional moiety as new anti-tuberculosis agents” (Eur J Med Chem, 2019)
In brackets after ≈: the same amount, converted by molar mass.

Experiments:
[1] = system: Mycobacterium tuberculosis; test: Antimycobacterial activity against multidrug-resistant Mycobacterium tuberculosis isolate 16995 assessed as reduction in bacterial cell growth incubated for 7 days by microplate alamar blue assay; format: functional; settings: isolate 16995, 168 h
How it was run: (§1)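 MABA: H37Rv or clinical MDR isolates (resistant to INH and RFP, Beijing Chest Hospital patients) grown to late log phase in 7H9 with glycerol, Tween 80 and ADC, washed, filtered and frozen. Two-fold compound dilutions with 2 × 10⁵ CFU per well, 37 °C; Alamar blue plus Tween 80 added on day 7, fluorescence (ex 530/em 590) read after 16–24 h. MIC = lowest concentration giving ≥90% fluorescence reduction versus mean of bacterium-only controls; RIF and INH as positive controls.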

[2] = system: Mycobacterium tuberculosis; test: Antimycobacterial activity against multidrug-resistant Mycobacterium tuberculosis isolate 16833 assessed as reduction in bacterial cell growth incubated for 7 days by microplate alamar blue assay; format: functional; settings: isolate 16833, 168 h; how it was run: as §1

| Compound | MIC90 [1] | MIC90 [2] |
| --- | --- | --- |
| CCO/N=C(\C)CN1CCN(c2nc(=O)c3cc(C(F)(F)F)cc([N+](=O)[O-])c3s2)CC1 | 0.01 µg/mL (≈ 0.0218 µM) | < 0.016 µg/mL |
| C/C(CN1CCN(c2nc(=O)c3cc(C(F)(F)F)cc([N+](=O)[O-])c3s2)CC1)=N\OCc1ccccc1 | 0.01 µg/mL (≈ 0.0192 µM) | < 0.016 µg/mL |
| CCON=C1CCC(CN2CCN(c3nc(=O)c4cc(C(F)(F)F)cc([N+](=O)[O-])c4s3)[C@@H](C)C2)CC1 (some centres undefined) | < 0.016 µg/mL | < 0.016 µg/mL |
| CON=C1CCC(CN2CCN(c3nc(=O)c4cc(C(F)(F)F)cc([N+](=O)[O-])c4s3)C[C@@H]2C)CC1 (some centres undefined) | < 0.016 µg/mL | < 0.016 µg/mL |
| CO/N=C(\C)CCN1CCN(c2nc(=O)c3cc(C(F)(F)F)cc([N+](=O)[O-])c3s2)CC1 | < 0.016 µg/mL | 0.017 µg/mL (≈ 0.037 µM) |
| CON=C1CCC(CN2CCN(c3nc(=O)c4cc(C(F)(F)F)cc([N+](=O)[O-])c4s3)C[C@H]2C)CC1 (some centres undefined) | < 0.016 µg/mL | < 0.016 µg/mL |
| CON=C1CCC(CN2CCN(c3nc(=O)c4cc(C(F)(F)F)cc([N+](=O)[O-])c4s3)[C@@H](C)C2)CC1 (some centres undefined) | < 0.016 µg/mL | < 0.016 µg/mL |
| CCON=C1CCC(CN2CCN(c3nc(=O)c4cc(C(F)(F)F)cc([N+](=O)[O-])c4s3)C[C@H]2C)CC1 (some centres undefined) | < 0.016 µg/mL | < 0.016 µg/mL |
| CON=C1CCC(CN2CCN(c3nc(=O)c4cc(C(F)(F)F)cc([N+](=O)[O-])c4s3)CC2)CC1 (centres undefined) | < 0.016 µg/mL | < 0.016 µg/mL |
| CCON=C1CCC(CN2CCN(c3nc(=O)c4cc(C(F)(F)F)cc([N+](=O)[O-])c4s3)C[C@@H]2C)CC1 (some centres undefined) | < 0.016 µg/mL | < 0.016 µg/mL |
| CCON=C1CCC(CN2C(C)CN(c3nc(=O)c4cc(C(F)(F)F)cc([N+](=O)[O-])c4s3)CC2C)CC1 (centres undefined) | < 0.016 µg/mL | < 0.016 µg/mL |
| CCO/N=C(\C)CCN1CCN(c2nc(=O)c3cc(C(F)(F)F)cc([N+](=O)[O-])c3s2)CC1 | < 0.016 µg/mL | < 0.016 µg/mL |
| CCON=C1CCC(CN2CCN(c3nc(=O)c4cc(C(F)(F)F)cc([N+](=O)[O-])c4s3)[C@H](C)C2)CC1 (some centres undefined) | < 0.016 µg/mL | < 0.016 µg/mL |
| CCON=C1CC(CN2CCN(c3nc(=O)c4cc(C(F)(F)F)cc([N+](=O)[O-])c4s3)CC2)C1 (centres undefined) | < 0.016 µg/mL | < 0.016 µg/mL |
| CCON=C1CCC(CN2CCN(c3nc(=O)c4cc(C(F)(F)F)cc([N+](=O)[O-])c4s3)CC2C)CC1 (centres undefined) | < 0.016 µg/mL | < 0.016 µg/mL |
| CON=C1CCC(CN2CCN(c3nc(=O)c4cc(C(F)(F)F)cc([N+](=O)[O-])c4s3)CC2C)CC1 (centres undefined) | < 0.016 µg/mL | < 0.016 µg/mL |
| CCON=C1CCC(CN2CCN(c3nc(=O)c4cc(C(F)(F)F)cc([N+](=O)[O-])c4s3)CC2)CC1 (centres undefined) | < 0.016 µg/mL | < 0.016 µg/mL |
| C/C(CCN1CCN(c2nc(=O)c3cc(C(F)(F)F)cc([N+](=O)[O-])c3s2)CC1)=N\OCc1ccccc1 | < 0.016 µg/mL | < 0.016 µg/mL |
| CON=C1CCC(CN2C(C)CN(c3nc(=O)c4cc(C(F)(F)F)cc([N+](=O)[O-])c4s3)CC2C)CC1 (centres undefined) | < 0.016 µg/mL | < 0.016 µg/mL |
| NNC(=O)c1ccncc1 [ISONIAZID] | > 40 µg/mL | > 40 µg/mL |
| O=c1nc(N2CCN(CC3CCCCC3)CC2)sc2c([N+](=O)[O-])cc(C(F)(F)F)cc12 [MACOZINONE] | < 0.016 µg/mL | < 0.016 µg/mL |
| CO[C@H]1/C=C/O[C@@]2(C)Oc3c(C)c(O)c4c(O)c(c(/C=N/N5CCN(C)CC5)c(O)c4c3C2=O)NC(=O)/C(C)=C\C=C\[C@H](C)[C@H](O)[C@@H](C)[C@@H](O)[C@@H](C)[C@H](OC(C)=O)[C@@H]1C [RIFAMPIN] | > 40 µg/mL | > 40 µg/mL |
